Assay results taken from ChEMBL document CHEMBL2434893, “Synthesis, DNA binding and anti-leukemic activity of an aminoacyl nucleolipid” (Bioorg Med Chem Lett, 2013).
Activity calls are given as the source filed them. The calls are words filed in the database; no cut-off is given here.

Legend:
[1] = test system: OVCAR-5; assay: Cytotoxicity against human OVCAR5 cells assessed as cell growth at 10 uM after 48 hrs by SRB assay relative to control; type: functional; details: OVCAR-5, 48 h, read-out: Activity
Outline: (§1)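 NCI Developmental Therapeutics Program 60-cell-line screen at a single dose of 10 μM. Cells incubated with compound for 48 h at 37 °C before viability determination.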

[2] = test system: CAKI-1; assay: Cytotoxicity against human Caki1 cells assessed as cell growth at 10 uM after 48 hrs by SRB assay relative to control; type: functional; details: CAKI-1, 48 h, read-out: Activity; outline: as §1
[3] = test system: NCI-H23; assay: Cytotoxicity against human NCI-H23 cells assessed as cell growth at 10 uM after 48 hrs by SRB assay relative to control; type: functional; details: NCI-H23, 48 h, read-out: Activity; outline: as §1
[4] = test system: A498; assay: Cytotoxicity against human A498 cells assessed as cell growth at 10 uM after 48 hrs by SRB assay relative to control; type: functional; details: A498, 48 h, read-out: Activity; outline: as §1
[5] = test system: HL-60(TB); assay: Cytotoxicity against human HL-60(TB) cells assessed as cell growth at 10 uM after 48 hrs by SRB assay relative to control; type: functional; details: HL-60, 48 h, read-out: Activity
Outline: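 Single-dose screen run by the NCI Developmental Therapeutics Program on its 60 human cancer cell line panel, leukemia lines included. Cells were exposed to 10 μM ligand and incubated at 37 °C for 48 h. Cell viability was then determined.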

[6] = test system: CCRF-CEM; assay: Cytotoxicity against human CCRF-CEM cells assessed as cell growth at 10 uM after 48 hrs by SRB assay relative to control; type: functional; details: read-out: Activity; outline: as §1
[7] = test system: ACHN; assay: Cytotoxicity against human ACHN cells assessed as cell growth at 10 uM after 48 hrs by SRB assay relative to control; type: functional; details: read-out: Activity; outline: as §1
[8] = test system: KM12; assay: Cytotoxicity against human KM12 cells assessed as cell growth at 10 uM after 48 hrs by SRB assay relative to control; type: functional; details: KM12, 48 h, read-out: Activity; outline: as §1
[9] = test system: NCI-H226; assay: Cytotoxicity against human NCI-H226 cells assessed as cell growth at 10 uM after 48 hrs by SRB assay relative to control; type: functional; details: NCI-H226, 48 h, read-out: Activity; outline: as §1
[10] = Binding affinity to GRP78 duplex DNA (unknown origin) assessed as change in duplex DNA hyperchromicity at 0.9 to 3.9 mM after 36 hrs by thermal denaturation assay
Outline: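 Duplex DNA (1.1 μM) annealed from complementary strands in phosphate buffer (140 mM KCl, 1 mM MgCl₂, 5 mM sodium phosphate, pH 7.2), with ligand 0.2–3.9 mM. Melting followed as % hyperchromicity at 260 nm over 5–90 °C. Tm shift measured against native duplex.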

[11] = test system: UACC-62; assay: Cytotoxicity against human UACC62 cells assessed as cell growth at 10 uM after 48 hrs by SRB assay relative to control; type: functional; details: UACC-62, 48 h, read-out: Activity
Outline: (§2)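 Single-dose (10 μM) screen run by the NCI Developmental Therapeutics Program on its 60 human cancer cell line panel. Viability was determined after 48 h incubation with the cells at 37 °C.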

[12] = test system: NCI-H522; assay: Cytotoxicity against human NCI-H522 cells assessed as cell growth at 10 uM after 48 hrs by SRB assay relative to control; type: functional; details: NCI-H522, 48 h, read-out: Activity; outline: as §1
[13] = test system: SF-295; assay: Cytotoxicity against human SF295 cells assessed as cell growth at 10 uM after 48 hrs by SRB assay relative to control; type: functional; details: SF-295, 48 h, read-out: Activity; outline: as §1
[14] = test system: HT-29; assay: Cytotoxicity against human HT-29 cells assessed as cell growth at 10 uM after 48 hrs by SRB assay relative to control; type: functional; details: HT-29, 48 h, read-out: Activity; outline: as §1
[15] = test system: SK-MEL-28; assay: Cytotoxicity against human SK-MEL-28 cells assessed as cell growth at 10 uM after 48 hrs by SRB assay relative to control; type: functional; details: SK-MEL-28, 48 h, read-out: Activity; outline: as §1
[16] = Binding affinity to GRP78 duplex DNA (unknown origin) at 0.7 mM after 36 hrs by gel shift mobility assay relative to control
Outline: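 Complementary strands (0.57 μM) annealed in 30% sucrose in TAE buffer (89 mM Tris/acetate, 2.5 mM EDTA, […]), incubated 36 h at 37 °C with ligand at 0, 5, 25, 50, 100 equiv per DNA phosphate (0, 0.2, 0.9, 1.9, 3.9 mM). Run on 24% native PAGE. DNA bands visualized by UV-shadowing at 260 nm. K_D taken from the duplex band ratio with versus without ligand.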

[17] = test system: COLO 205; assay: Cytotoxicity against human COLO205 cells assessed as cell growth at 10 uM after 48 hrs by SRB assay relative to control; type: functional; details: COLO 205, 48 h, read-out: Activity; outline: as §1
[18] = test system: RXF 393; assay: Cytotoxicity against human RXF393 cells assessed as cell growth at 10 uM after 48 hrs by SRB assay relative to control; type: functional; details: RXF 393, 48 h, read-out: Activity; outline: as §1
[19] = test system: HCT-116; assay: Cytotoxicity against human HCT116 cells assessed as cell growth at 10 uM after 48 hrs by SRB assay relative to control; type: functional; details: HCT-116, 48 h, read-out: Activity; outline: as §1
[20] = test system: HCT-15; assay: Cytotoxicity against human HCT15 cells assessed as cell growth at 10 uM after 48 hrs by SRB assay relative to control; type: functional; details: HCT-15, 48 h, read-out: Activity; outline: as §1
[21] = test system: OVCAR-4; assay: Cytotoxicity against human OVCAR4 cells assessed as cell growth at 10 uM after 48 hrs by SRB assay relative to control; type: functional; details: OVCAR-4, 48 h, read-out: Activity; outline: as §1
[22] = test system: NCI-H322M; assay: Cytotoxicity against human NCI-H322M cells assessed as cell growth at 10 uM after 48 hrs by SRB assay relative to control; type: functional; details: read-out: Activity; outline: as §1
[23] = test system: SNB-19; assay: Cytotoxicity against human SNB19 cells assessed as cell growth at 10 uM after 48 hrs by SRB assay relative to control; type: functional; details: SNB-19, 48 h, read-out: Activity; outline: as §2
[24] = test system: RPMI-8226; assay: Cytotoxicity against human RPMI8226 cells assessed as cell growth at 10 uM after 48 hrs by SRB assay relative to control; type: functional; details: RPMI-8226, 48 h, read-out: Activity; outline: as §1
[25] = Binding affinity to GRP78 duplex DNA (unknown origin) assessed as DNA-compound complex formation at 3.9 mM measured at 36 hrs by dynamic light scattering analysis relative to control
Outline: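 DNA (1.1 μM), with or without ligand at 3.9 mM, incubated 36 h in phosphate buffer. Particle size then measured by dynamic light scattering against native DNA and ligand alone.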

[26] = test system: MCF7; assay: Cytotoxicity against human MCF7 cells assessed as cell growth at 10 uM after 48 hrs by SRB assay relative to control; type: functional; details: MCF7, 48 h, read-out: Activity; outline: as §1
[27] = test system: SR; assay: Cytotoxicity against human SR cells assessed as cell growth at 10 uM after 48 hrs by SRB assay relative to control; type: functional; details: read-out: Activity; outline: as §2
[28] = test system: A549; assay: Cytotoxicity against human A549 cells assessed as cell growth at 10 uM after 48 hrs by SRB assay relative to control; type: functional; details: A549, 48 h, read-out: Activity; outline: as §1

Work on `CCCCCCCCCCCCCCCC(=O)O[C@@H]1[C@H](OC(=O)CCCCCCCCCCCCCCC)[C@@H](C(=O)N[C@@H](CCCCN)C(=O)OC)O[C@H]1n1cnc2c(=O)[nH]c(NC(=O)C(C)C)nc21.Cl` yielded a growth at 10 µM [1] of 108%, a growth at 10 µM [2] of 94% and a growth at 10 µM [3] of 97.8%. It also gave a growth at 10 µM [4] of 98.1%, a growth at 10 µM [5] of 98.3% and a growth at 10 µM [6] of 86%. For the same compound, the growth at 10 µM [7] was 102%, the growth at 10 µM [8] was 95% and the growth at 10 µM [9] was 102%. The Activity [10] was “Active”, the growth at 10 µM [11] was 112% and the growth at 10 µM [12] was 84.4%. The growth at 10 µM [13] was 108%, the growth at 10 µM [14] was 98.2% and the growth at 10 µM [15] was 113%. It also gave an Activity [16] of 50%, a growth at 10 µM [17] of 101% and a growth at 10 µM [18] of 105%. It also gave a growth at 10 µM [19] of 85.4%, a growth at 10 µM [20] of 96.6% and a growth at 10 µM [21] of 120%. It also gave a growth at 10 µM [22] of 89.6%, a growth at 10 µM [23] of 93.5% and a growth at 10 µM [24] of 92.5%. For the same compound, the fold change (FC) [25] was > 2, the growth at 10 µM [26] was 96.4% and the growth at 10 µM [27] was 9.69%. For the same compound, the growth at 10 µM [28] was 99.8%.
